ChEMBL document CHEMBL5120972, “Small-Molecule Inhibitors of the MLL1 CXXC Domain, an Epigenetic Reader of DNA Methylation” (ACS Med Chem Lett, 2022)

Each molecule was assayed against T1, CXXC-type zinc finger protein 5 (Homo sapiens, UniProt Q7LFL8) (assay: Inhibition of GST-tagged human CXXC5 (255 to 305 residues) expressed in Escherichia coli BL21 cells incubated for 30 mins by fluorescence polarization assay).
T1 sequence (Q7LFL8 whole entry): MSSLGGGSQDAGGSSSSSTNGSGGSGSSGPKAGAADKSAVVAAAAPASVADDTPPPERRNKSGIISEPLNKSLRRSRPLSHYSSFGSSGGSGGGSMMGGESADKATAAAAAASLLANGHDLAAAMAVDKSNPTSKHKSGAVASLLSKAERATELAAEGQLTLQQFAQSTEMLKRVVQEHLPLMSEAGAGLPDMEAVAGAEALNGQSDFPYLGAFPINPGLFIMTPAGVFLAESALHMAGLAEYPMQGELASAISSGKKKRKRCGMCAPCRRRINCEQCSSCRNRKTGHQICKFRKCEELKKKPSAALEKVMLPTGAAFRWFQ
Summary of the method: (§1)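 Competition fluorescence polarization assay. CXXC domain protein is held at 2× its own KD. All domains are expressed and purified by the same method. Standard deviations come from three separate measurements.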
For C=CC(=O)N1CCC(c2ccc(OCC)cc2)(c2nnn[nH]2)CC1, the IC50 was 131 µM.
C=CC(=O)N1CCC(C(=O)O)(c2ccc(OCC)cc2)CC1 was tested, and the IC50 was 16.2 µM.
C=CC(=O)N1CCC(c2ccc(OC)cc2)(c2nnn[nH]2)CC1 gave an IC50 of 56 µM.
C=CC(=O)N1CCC(c2cccc(OCC)c2)(c2nnn[nH]2)CC1 showed an IC50 of 40 µM.
Molecule C=CC(=O)N1CCC(C(=O)O)(c2ccccc2)CC1 has an IC50 of 4.8 µM.
In the case of C=CC(=O)N1CCC(C(=O)O)(c2ccc(OC)cc2)CC1, the IC50 is reported as 47 µM.
C=CC(=O)N1CCC(c2ccccc2)(c2nnn[nH]2)CC1 showed an IC50 of 28 µM.
In the case of C=CC(=O)N1CCC(C(=O)O)(c2ccc(Cl)cc2)CC1, the IC50 is reported as 53 µM.
For C=CC(=O)N1CCC(C(=O)NS(=O)(=O)c2ccccc2)(c2ccccc2)CC1, the IC50 was 53 µM.

These molecules were tested against T2, Lysine-specific demethylase 2B (Homo sapiens, UniProt Q8NHM5) (assay: Inhibition of GST-tagged human KDM2B (604 to 660 residues) expressed in Escherichia coli BL21 cells incubated for 30 mins by fluorescence polarization assay).
T2 sequence (Q8NHM5 whole entry): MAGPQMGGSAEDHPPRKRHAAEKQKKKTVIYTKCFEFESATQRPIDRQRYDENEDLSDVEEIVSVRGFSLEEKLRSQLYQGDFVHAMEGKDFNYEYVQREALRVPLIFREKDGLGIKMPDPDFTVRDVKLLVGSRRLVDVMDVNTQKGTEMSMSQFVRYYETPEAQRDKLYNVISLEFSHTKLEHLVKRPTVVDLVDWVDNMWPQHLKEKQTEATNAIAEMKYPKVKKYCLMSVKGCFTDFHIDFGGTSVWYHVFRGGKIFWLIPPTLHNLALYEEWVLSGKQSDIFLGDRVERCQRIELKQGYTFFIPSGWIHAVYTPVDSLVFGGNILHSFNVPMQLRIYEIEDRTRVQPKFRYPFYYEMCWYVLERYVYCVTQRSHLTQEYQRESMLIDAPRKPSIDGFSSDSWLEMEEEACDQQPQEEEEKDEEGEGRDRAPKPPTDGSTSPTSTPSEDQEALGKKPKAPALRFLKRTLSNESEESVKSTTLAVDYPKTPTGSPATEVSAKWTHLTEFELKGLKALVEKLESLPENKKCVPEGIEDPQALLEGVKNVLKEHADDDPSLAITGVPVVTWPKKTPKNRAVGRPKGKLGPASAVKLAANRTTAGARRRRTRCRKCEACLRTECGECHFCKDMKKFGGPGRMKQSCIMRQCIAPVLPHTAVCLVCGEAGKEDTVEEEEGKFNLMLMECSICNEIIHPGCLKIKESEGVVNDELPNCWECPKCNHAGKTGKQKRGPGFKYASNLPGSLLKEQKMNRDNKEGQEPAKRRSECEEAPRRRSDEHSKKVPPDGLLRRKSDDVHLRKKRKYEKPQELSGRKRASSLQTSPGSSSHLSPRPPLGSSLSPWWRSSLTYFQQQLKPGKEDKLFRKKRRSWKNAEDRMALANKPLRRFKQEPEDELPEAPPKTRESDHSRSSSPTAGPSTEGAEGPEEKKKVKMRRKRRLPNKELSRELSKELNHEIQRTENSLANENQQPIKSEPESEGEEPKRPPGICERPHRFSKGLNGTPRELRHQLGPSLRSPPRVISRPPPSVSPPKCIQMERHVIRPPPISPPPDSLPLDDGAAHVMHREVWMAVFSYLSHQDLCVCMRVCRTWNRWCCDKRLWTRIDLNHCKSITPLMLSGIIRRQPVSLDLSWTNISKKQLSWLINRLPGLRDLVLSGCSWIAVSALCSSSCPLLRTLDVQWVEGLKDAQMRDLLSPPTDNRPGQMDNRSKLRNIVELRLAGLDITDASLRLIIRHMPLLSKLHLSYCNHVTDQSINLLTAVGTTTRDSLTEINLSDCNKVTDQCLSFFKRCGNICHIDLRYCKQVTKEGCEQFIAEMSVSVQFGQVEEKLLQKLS
Summary of the method: as §1
With C=CC(=O)N1CCC(c2ccc(OCC)cc2)(c2nnn[nH]2)CC1 the IC50 was 30 µM.
Work on C=CC(=O)N1CCC(C(=O)O)(c2ccc(OCC)cc2)CC1 yielded an IC50 of 3.6 µM.
C=CC(=O)N1CCC(c2ccc(OC)cc2)(c2nnn[nH]2)CC1 was tested, and the IC50 was 32 µM.
Work on C=CC(=O)N1CCC(c2cccc(OCC)c2)(c2nnn[nH]2)CC1 yielded an IC50 of 9.4 µM.
C=CC(=O)N1CCC(C(=O)O)(c2ccccc2)CC1 showed an IC50 of 6.4 µM.
Work on C=CC(=O)N1CCC(C(=O)O)(c2ccc(OC)cc2)CC1 yielded an IC50 of 53 µM.
Molecule C=CC(=O)N1CCC(c2ccccc2)(c2nnn[nH]2)CC1 has an IC50 of 8.3 µM.
In the case of C=CC(=O)N1CCC(C(=O)O)(c2ccc(Cl)cc2)CC1, the IC50 is reported as 53 µM.
Molecule C=CC(=O)N1CCC(C(=O)NS(=O)(=O)c2ccccc2)(c2ccccc2)CC1 has an IC50 of 35 µM.

What follows are molecules tested against Histone-lysine N-methyltransferase 2A (Homo sapiens, UniProt Q03164) (assay: Inhibition of GST-tagged human MLL1 (1147 to 1203 residues) expressed in Escherichia coli BL21 cells incubated for 30 mins by fluorescence polarization assay).
Histone-lysine N-methyltransferase 2A, sequence (Q03164 1-2718 limits assumed): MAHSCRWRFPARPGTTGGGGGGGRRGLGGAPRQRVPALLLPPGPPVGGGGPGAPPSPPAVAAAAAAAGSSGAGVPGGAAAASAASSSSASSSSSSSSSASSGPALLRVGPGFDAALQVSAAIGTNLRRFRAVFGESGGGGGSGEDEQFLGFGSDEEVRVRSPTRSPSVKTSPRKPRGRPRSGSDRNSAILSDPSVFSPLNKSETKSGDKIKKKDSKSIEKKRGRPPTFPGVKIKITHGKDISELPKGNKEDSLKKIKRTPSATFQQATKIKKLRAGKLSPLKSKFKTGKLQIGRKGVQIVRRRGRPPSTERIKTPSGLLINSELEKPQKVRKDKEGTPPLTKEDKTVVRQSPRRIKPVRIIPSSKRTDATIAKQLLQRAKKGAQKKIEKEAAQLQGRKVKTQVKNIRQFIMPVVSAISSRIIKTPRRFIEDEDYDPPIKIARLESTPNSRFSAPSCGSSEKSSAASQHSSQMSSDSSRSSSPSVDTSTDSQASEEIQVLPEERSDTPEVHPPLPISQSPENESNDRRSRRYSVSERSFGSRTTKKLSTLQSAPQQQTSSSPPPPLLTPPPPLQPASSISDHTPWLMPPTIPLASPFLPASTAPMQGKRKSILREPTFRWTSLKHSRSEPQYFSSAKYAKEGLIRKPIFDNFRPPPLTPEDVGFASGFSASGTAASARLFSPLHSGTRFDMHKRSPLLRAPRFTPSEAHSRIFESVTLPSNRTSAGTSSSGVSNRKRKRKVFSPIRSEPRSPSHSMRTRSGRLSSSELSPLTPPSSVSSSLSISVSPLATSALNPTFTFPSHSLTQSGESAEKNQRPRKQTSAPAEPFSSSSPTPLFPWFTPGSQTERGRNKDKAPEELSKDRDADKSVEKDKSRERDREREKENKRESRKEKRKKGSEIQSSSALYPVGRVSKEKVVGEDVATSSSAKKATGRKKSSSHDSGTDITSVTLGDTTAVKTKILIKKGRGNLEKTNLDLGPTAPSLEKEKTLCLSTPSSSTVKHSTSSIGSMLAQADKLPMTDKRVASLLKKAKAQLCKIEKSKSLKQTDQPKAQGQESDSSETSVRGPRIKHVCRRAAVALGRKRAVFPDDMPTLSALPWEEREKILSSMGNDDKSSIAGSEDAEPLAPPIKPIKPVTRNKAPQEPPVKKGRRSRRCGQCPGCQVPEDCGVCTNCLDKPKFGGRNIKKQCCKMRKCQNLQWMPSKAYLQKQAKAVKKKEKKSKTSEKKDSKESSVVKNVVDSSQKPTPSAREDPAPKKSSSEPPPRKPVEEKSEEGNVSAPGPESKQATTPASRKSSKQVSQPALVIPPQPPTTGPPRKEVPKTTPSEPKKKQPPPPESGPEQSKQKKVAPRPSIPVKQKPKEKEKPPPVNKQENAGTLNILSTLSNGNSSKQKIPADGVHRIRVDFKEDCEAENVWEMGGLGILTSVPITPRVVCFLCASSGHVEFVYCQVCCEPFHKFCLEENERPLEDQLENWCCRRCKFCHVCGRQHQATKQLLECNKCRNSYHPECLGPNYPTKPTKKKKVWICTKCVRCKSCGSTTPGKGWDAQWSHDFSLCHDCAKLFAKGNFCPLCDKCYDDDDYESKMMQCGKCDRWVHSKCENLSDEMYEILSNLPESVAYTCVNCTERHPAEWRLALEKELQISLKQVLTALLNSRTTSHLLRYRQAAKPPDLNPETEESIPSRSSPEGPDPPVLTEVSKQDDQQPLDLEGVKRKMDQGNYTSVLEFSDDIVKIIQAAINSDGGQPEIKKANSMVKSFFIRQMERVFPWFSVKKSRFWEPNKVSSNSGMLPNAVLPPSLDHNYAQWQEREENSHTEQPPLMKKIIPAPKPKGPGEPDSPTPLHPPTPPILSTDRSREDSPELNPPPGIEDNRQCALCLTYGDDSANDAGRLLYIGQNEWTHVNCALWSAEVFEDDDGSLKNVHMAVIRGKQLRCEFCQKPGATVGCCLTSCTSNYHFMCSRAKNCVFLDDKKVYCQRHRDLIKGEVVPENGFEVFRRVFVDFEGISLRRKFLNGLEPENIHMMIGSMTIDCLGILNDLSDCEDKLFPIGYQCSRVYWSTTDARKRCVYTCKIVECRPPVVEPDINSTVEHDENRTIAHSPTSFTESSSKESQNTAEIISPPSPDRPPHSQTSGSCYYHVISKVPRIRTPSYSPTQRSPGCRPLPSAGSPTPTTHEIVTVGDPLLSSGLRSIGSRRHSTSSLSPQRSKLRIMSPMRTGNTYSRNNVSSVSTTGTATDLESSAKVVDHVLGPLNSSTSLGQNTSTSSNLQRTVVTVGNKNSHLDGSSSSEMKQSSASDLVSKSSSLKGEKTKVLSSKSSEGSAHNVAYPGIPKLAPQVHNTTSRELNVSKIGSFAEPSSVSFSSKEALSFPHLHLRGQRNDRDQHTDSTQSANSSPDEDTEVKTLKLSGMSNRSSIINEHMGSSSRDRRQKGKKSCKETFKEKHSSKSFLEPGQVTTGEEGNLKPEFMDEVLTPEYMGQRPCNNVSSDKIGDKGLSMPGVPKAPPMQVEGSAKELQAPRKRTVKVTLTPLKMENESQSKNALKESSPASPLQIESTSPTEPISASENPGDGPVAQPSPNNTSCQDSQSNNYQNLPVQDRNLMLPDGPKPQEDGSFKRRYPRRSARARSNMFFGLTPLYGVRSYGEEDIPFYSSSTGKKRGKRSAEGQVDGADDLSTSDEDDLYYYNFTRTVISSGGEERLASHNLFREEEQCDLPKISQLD
Histone-lysine N-methyltransferase 2A, sequence (Q03164 2719-3969 limits assumed): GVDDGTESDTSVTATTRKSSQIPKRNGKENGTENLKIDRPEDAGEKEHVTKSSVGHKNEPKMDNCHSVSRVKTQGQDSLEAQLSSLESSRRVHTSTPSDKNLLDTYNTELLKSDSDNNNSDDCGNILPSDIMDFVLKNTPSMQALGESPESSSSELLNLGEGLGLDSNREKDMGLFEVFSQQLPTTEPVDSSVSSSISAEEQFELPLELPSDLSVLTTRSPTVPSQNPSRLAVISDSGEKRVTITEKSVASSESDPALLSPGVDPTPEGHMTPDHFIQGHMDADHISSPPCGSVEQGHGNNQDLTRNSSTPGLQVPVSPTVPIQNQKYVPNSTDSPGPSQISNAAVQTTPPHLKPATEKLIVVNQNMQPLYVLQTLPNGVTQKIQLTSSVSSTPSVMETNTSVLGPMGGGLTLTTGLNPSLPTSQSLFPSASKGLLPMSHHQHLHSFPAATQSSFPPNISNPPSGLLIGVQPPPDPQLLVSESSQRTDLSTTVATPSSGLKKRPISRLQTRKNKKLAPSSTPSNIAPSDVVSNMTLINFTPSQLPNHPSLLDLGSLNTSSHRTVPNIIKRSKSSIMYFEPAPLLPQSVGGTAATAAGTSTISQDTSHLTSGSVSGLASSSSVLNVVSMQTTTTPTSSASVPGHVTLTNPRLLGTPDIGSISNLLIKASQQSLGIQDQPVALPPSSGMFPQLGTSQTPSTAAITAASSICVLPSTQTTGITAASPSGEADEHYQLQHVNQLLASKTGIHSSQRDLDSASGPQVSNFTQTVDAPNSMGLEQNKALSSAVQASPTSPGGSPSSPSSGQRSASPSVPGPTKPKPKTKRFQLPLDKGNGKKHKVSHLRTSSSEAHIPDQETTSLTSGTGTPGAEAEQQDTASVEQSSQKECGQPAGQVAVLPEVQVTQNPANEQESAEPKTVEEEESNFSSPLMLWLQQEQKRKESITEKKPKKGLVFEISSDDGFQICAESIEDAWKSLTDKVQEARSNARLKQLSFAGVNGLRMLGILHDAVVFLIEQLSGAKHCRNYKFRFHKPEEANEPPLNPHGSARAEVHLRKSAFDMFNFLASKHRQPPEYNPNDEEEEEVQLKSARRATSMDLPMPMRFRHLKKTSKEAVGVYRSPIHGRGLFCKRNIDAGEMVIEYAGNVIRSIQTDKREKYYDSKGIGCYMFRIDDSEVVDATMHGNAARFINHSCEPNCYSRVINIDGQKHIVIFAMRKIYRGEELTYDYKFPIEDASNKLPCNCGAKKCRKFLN
Summary of the method: as §1
In the case of C=CC(=O)N1CCC(c2ccc(OCC)cc2)(c2nnn[nH]2)CC1, the IC50 is reported as 22 µM.
Work on C=CC(=O)N1CCC(C(=O)O)(c2ccc(OCC)cc2)CC1 yielded an IC50 of 3.3 µM.
Work on C=CC(=O)N1CCC(c2ccc(OC)cc2)(c2nnn[nH]2)CC1 yielded an IC50 of 15 µM.
In the case of C=CC(=O)N1CCC(c2cccc(OCC)c2)(c2nnn[nH]2)CC1, the IC50 is reported as 7.7 µM.
Work on C=CC(=O)N1CCC(C(=O)O)(c2ccccc2)CC1 yielded an IC50 of 7.1 µM.
Work on C=CC(=O)N1CCC(C(=O)O)(c2ccc(OC)cc2)CC1 yielded an IC50 of 43 µM.
In the case of C=CC(=O)N1CCC(c2ccccc2)(c2nnn[nH]2)CC1, the IC50 is reported as 4.9 µM.
C=CC(=O)N1CCC(C(=O)O)(c2ccc(Cl)cc2)CC1 gave an IC50 of 41 µM.
For C=CC(=O)N1CCC(C(=O)NS(=O)(=O)c2ccccc2)(c2ccccc2)CC1, the IC50 was 46 µM.
